Bioassay records as filed in PubChem BioAssay.
A selection: hits, their analogues and other compounds. The true share with any hit is near 5.2%.
E coli WT exp: blocks growth of wild type E. coli BW25113; 98,000 compounds, 0.15% hits; OD600 absorbance; growth inhibition, % at 100 µM;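 active = growth inhibition above about 50% at one test dose, limit read from the data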;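 note: growth measured after 20 h incubation at 37 °C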
AP complement: alternative pathway complement inhibition, orthogonal assay. Human serum alternative complement pathway, LPS-coated ELISA, C3 deposition; tested in compound mixtures. inhibition, % at 5 µM. 62,000 compounds, 0.08% hits;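 active = inhibition above 30% in each of the two pooled mixtures holding the compound, so the lower value exceeds 30%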
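Assay system: Human serum alternative complement pathway, C3 deposition on LPS-coated wells | Incubation: 1 h serum-compound exposure at 37 °C | Doses: 5 µM per compound in ten-compound mixtures | Read-out: Percent inhibition | Technique: ELISA with HRP anti-human C3 antibody, TMB substrate, absorbance 450 nm | Replication: Two pool placements per compound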
M1 agonist: M1 muscarinic receptor agonism. CHO-M1 cells, Fluo-4 calcium fluorescence, agonist mode; active compounds read high. B-score at 10 µM. 64,000 compounds, 3% hits;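 active = fluorescence rise, raw or as B-score row- and column-corrected plate score, outside the 99.7% band of its plate's samples, either direction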
M1 antagonist: M1 muscarinic receptor (rat) antagonism; CHO-M1 cells, Fluo-4 calcium, ACh EC80 antagonist mode; active compounds read low; B-score at 10 µM; 64,000 compounds, 3.4% hits; AID 628;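 active = calcium fluorescence response, raw or row-and-column corrected B-score, differing from the plate sample mean either way at a set confidence level, mostly lower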
Target sequence (P08482 whole entry, looked up): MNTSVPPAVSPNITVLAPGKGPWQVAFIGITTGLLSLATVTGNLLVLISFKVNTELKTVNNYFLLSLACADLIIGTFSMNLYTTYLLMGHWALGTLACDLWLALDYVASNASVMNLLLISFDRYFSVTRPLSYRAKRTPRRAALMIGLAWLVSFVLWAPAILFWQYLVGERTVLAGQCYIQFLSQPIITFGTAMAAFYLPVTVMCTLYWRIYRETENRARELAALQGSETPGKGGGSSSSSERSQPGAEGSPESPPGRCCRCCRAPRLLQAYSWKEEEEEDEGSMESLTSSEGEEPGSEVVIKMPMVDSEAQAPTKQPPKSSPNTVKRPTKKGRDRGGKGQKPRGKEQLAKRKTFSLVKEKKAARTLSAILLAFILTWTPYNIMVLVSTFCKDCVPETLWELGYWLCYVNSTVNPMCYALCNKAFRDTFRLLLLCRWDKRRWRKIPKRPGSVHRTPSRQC
WNV protease inh: WNV NS2B-NS3 proteinase inhibition; AID 577; 65,000 compounds, 0.18% hits; z-score (test concentration not listed); WNV NS2B-NS3 protease, fluorogenic substrate Ex360/Em465; active compounds read low; P06935; in the data active = z-score below about -3
tolC growth inh: blocks growth of E. coli BW25113 tolC mutant | OD615 | growth inhibition, % at 10 µM (by protocol) | 65,000 compounds, 2.2% hits;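 active = growth inhibition at or above a cutoff equal to the mean over every tested compound plus 3 SD, cut at about 60% in these data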;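 note: growth measured after 20 h incubation at 37 °C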
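Test system – E. coli BW25113 ΔtolC::kan, tolC deletion mutant strain · Detection – OD at 615 nm · Buffer or medium – LB with kanamycin 50 µg/mL · Times – 20 h compound exposure of bacteria at 37 °C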
Numbers stand for hits; i = inactive; nt = not tested or not shown.

SMILES	E coli WT exp	AP complement	M1 agonist	M1 antagonist	WNV protease inh	tolC growth inh
COc1ccc(N(CC(=O)N2CCc3ccccc3C2)S(=O)(=O)c2c(C)nn(C)c2C)cc1	i	i	i	i	i	i
CCOc1ccc(OCC)c(N=c2oc3c(C)ncc(CO)c3cc2C(N)=O)c1	i	84	i	i	i	i
CCOC(=O)C1=C(C)NC(=O)NC1c1cn(-c2ccccc2)nc1-c1cccs1 (stereo not given)	i	i	i	i	i	i
CCCCCc1c(C)nc(Nc2ccccc2)[nH]c1=O	i	i	i	i	i	75
COc1ccc(NC(=O)CSc2nccc(C)n2)cc1	i	i	i	i	i	i
O=S1(=O)C=CC(Nc2ccccc2)C1 (stereo not given)	i	nt	nt	nt	nt	nt
O=C(Nc1ccccc1)N(CCc1nc2ccccc2[nH]1)C1CCCC1	i	i	2.3	i	i	i
CC(C)(C)NC(=O)C(c1ccco1)N(C(=O)Cn1nnc(-c2ccc(F)cc2)n1)c1cccc(F)c1 (stereo not given)	i	i	i	i	i	67
CCn1nc(NC(=O)c2ccccn2)c2cc3cc(C)ccc3nc21	i	i	i	i	i	i
CCC(c1nnnn1CS(=O)(=O)c1ccc(C)cc1)N1CCN(c2nc3ccccc3s2)CC1 (stereo not given)	i	i	i	i	i	i
Nc1cc(C(=O)OCC(=O)NCc2ccco2)ccc1Cl	i	i	i	i	i	i
CC(=O)c1ccc(NC(=O)Nc2cccc(Cl)c2)cc1	52	nt	nt	nt	nt	nt
CCOc1ccc(OCC)c(NC(=O)Nc2ccc3c(c2)N(C)C(=O)CS3)c1	i	nt	nt	nt	nt	nt
O=C(NCc1ccc(Cl)cc1)c1ccc(Br)o1	i	nt	nt	nt	nt	nt
COC(=O)C1=C(C)Nc2ncnn2C1c1ccc(OCc2ccccc2)cc1 (stereo not given)	i	i	i	i	i	i
CCCNC(=O)CC(NS(=O)(=O)c1ccc(Cl)cc1)c1ccco1 (stereo not given)	i	i	i	i	i	i
Cc1ccc(-c2nnn(CC(=O)N(Cc3ccco3)C(C(=O)NC(C)(C)C)c3cccs3)n2)o1 (stereo not given)	i	i	i	i	i	74
O=C(Nc1ccc2c(c1)CCC2)c1cc(S(=O)(=O)N2CCN(c3ccccc3)CC2)ccc1Cl	i	nt	nt	nt	nt	nt
N=c1n(CCN2CCCCC2)c2ccccc2n1CC(O)c1ccc(Cl)c(Cl)c1 (stereo not given)	98	nt	nt	nt	nt	nt
N#CC(C(=O)NC1CCCCC1)c1nc2ccccc2nc1N1CCOCC1 (stereo not given)	nt	i	84.1	i	i	nt
CCOC(=O)N1CCN(c2nc(-c3ccc(F)cc3)cs2)CC1	i	i	i	i	i	92
CCN1C(=O)C(Cc2nc3ccccc3c(=O)n2-c2ccccc2)c2ccccc21 (stereo not given)	i	nt	nt	nt	nt	nt
COC(=O)c1ccc(C(=O)OC)c(NC(=O)CCc2ccc(C)o2)c1	i	i	i	i	i	i
N#CC(C(=O)c1ccco1)c1ccccn1 (stereo not given)	i	i	i	i	i	i
Cc1ccc(-c2nnn(CC(=O)N(Cc3cccs3)C(C(=O)NC(C)(C)C)c3ccco3)n2)o1 (stereo not given)	i	i	i	i	i	69
SMILES	E coli WT exp	AP complement	M1 agonist	M1 antagonist	WNV protease inh	tolC growth inh
Cc1cc(NC(=O)c2oc3ccccc3c2C)ccc1-n1cnnn1	i	i	i	i	-5.5	i
Clc1ccc(-c2nn3c(Cn4cnc5ccccc54)nnc3s2)c(Cl)c1	nt	i	i	i	i	i
CCCCCOC(=O)c1ccc(NC(=O)c2ccco2)cc1	i	i	i	i	i	98.6
CC1CN(c2nc3ccccc3nc2C(C#N)C(=O)NCc2ccc3c(c2)OCO3)CC(C)O1 (stereo not given)	i	i	9.84	i	i	i
CCCC(=O)Nc1c(C)n[nH]c1C	i	nt	nt	nt	nt	nt
Cc1nn(-c2ccc(Cl)cc2)c2sc(C(=O)N3CCN(C(=O)c4ccco4)CC3)cc12	nt	i	2.8	i	i	i
COc1ccc(/C(O)=C2\C(=O)C(=O)N(CC3CCCO3)C2c2cc(OC)ccc2OC)cc1 (stereo not given)	i	i	i	i	i	100
Cc1ccc(NC(=O)c2nnn(-c3cc(C)cc(C)c3)c2N)cc1	i	i	i	i	i	67
CCSc1nnc(NC(=O)CSc2nccn2-c2cccc(C)c2C)s1	i	i	i	i	i	84
CS(=O)(=O)N(CC(=O)N1CCc2ccccc2C1)c1ccc2c(c1)OCO2	i	i	i	i	i	i
CCOC(=O)c1ccccc1NC(=O)C(C)Oc1ccccc1 (stereo not given)	i	i	i	i	i	69
CN1[C@@H](CC(=O)c2ccccc2)CCC[C@H]1C[C@H](O)c1ccccc1	nt	i	34	-8.4	i	i
COc1ccccc1N1CCN(CC(=O)Nc2cc(C)nn2-c2nc(C)cc(C)n2)CC1	nt	i	3.4	i	i	i
CCOC(=O)c1[nH]c2ccccc2c1NC(=O)CC	i	i	i	i	-4	i
Cc1cc(C)c2c(N)c3ccccc3nc2n1	52	nt	nt	nt	nt	nt
Cc1c(C(=O)NCCN2CCOCC2)oc2ccc(S(=O)(=O)N3CCCCCC3)cc12	i	i	i	i	i	i
CCC(Sc1nc2ccccc2c(=O)n1CC1CCCO1)C(=O)NCc1cccnc1 (stereo not given)	i	i	i	i	i	i
Cc1c(C(=O)N2CCCCC2)oc2ccc(S(=O)(=O)N3CC(C)CC(C)C3)cc12 (stereo not given)	i	i	i	i	i	91
O=C1CN(C(=O)c2ccc(Br)o2)C(c2ccccc2)c2cc(Br)ccc2N1 (stereo not given)	i	i	i	i	i	i
CCCOc1cccc(C(=O)Nc2cccc(NC(=O)c3ccco3)c2)c1	i	i	5.98	i	i	i
CCOC(=O)c1cc2sccc2n1CC(=O)N1CCCc2ccccc21	i	i	i	i	i	100
COC(=O)c1c(NC(=O)CN2CCN(c3ccccc3OC)CC2)c2c(C)cccc2n1C	i	i	i	i	i	i
CCN(CC)CCCNC(=O)c1cc2c(=O)n(C)c3ccccc3c2n1C	i	i	i	i	i	i
CC(=O)N1CCc2cc(S(=O)(=O)CCC(=O)N3CCN(C(=O)c4ccco4)CC3)ccc21	nt	i	i	i	i	i
CCCCOCCCNC(=O)N[C@@H](CC(C)C)C(=O)O	i	i	i	i	-3.7	i
SMILES	E coli WT exp	AP complement	M1 agonist	M1 antagonist	WNV protease inh	tolC growth inh
Cc1ccc(NC(=O)CC2Oc3ccc(C)cc3NC2=O)cc1 (stereo not given)	i	i	i	i	i	i
CC1CC(N(C(=O)c2ccco2)c2ccccc2)c2ccccc2N1 (stereo not given)	i	i	i	i	i	68
c1coc(CN(Cc2cccs2)Cc2nnnn2C2CCCCC2)c1	i	i	i	i	i	94.7
O=C(NNC(=O)c1ccc([N+](=O)[O-])o1)c1ccccc1	100	nt	nt	nt	nt	nt
CC(NC(=O)CCC1COc2ccccc2O1)c1ccccc1 (stereo not given)	i	nt	nt	nt	nt	nt
Oc1c(CN2CCCCC2)cc(Br)c2cccnc12	100	i	i	i	i	100
